Reference: publication PMC7004521 (Cancer Science, 2019)

Test: Adverse events suspected to be study drug related, phase 1 study
Format: in vivo, human
Summary of the method: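 Adult patients with advanced solid tumours and confirmed MET dysregulation took oral capsules twice daily from 100 up to 600 mg in escalation, or 400 mg bid tablets, in 28-day cycles. Expansion was 600 mg bid capsules, with a switch to 400 mg bid tablets allowed. Patients were included if they had ≥1 dose and ≥1 valid post-baseline safety assessment. Events were graded by CTCAE v4.0.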

[1] = drug-related, all escalation N=38
[2] = drug-related, all expansions RP2D N=38
[3] = drug-related, escalation 400 mg bid tablet n=5

CNC(=O)c1ccc(-c2cnc3ncc(Cc4ccc5ncccc5c4)n3n2)cc1F [capmatinib]
tolerability (across all explored doses): well tolerated | ALT increased, all grades [1]: 3 (8) n (%) | ALT increased, grade 3/4 [1]: 2 (5) n (%) | AST increased, all grades [1]: 5 (13) n (%) | AST increased, grade 3/4 [1]: 1 (3) n (%) | Amylase increased, all grades [1]: 2 (5) n (%) | Amylase increased, grade 3/4 [1]: 1 (3) n (%) | Asthenia, all grades [1]: 6 (16) n (%) | Asthenia, grade 3/4 [1]: 0 n (%) | Blood bilirubin increased, all grades [1]: 4 (11) n (%) | Blood bilirubin increased, grade 3/4 [1]: 1 (3) n (%) | Blood creatinine increased, all grades [1]: 2 (5) n (%) | Blood creatinine increased, grade 3/4 [1]: 0 n (%) | Constipation, all grades [1]: 3 (8) n (%) | Constipation, grade 3/4 [1]: 0 n (%) | Decreased appetite, all grades [1]: 11 (29) n (%) | Diarrhea, all grades [1]: 5 (13) n (%) | Diarrhea, grade 3/4 [1]: 0 n (%) | Dizziness, all grades [1]: 1 (3) n (%) | Dizziness, grade 3/4 [1]: 0 n (%) | Dyspepsia, all grades [1]: 1 (3) n (%) | Dyspepsia, grade 3/4 [1]: 0 n (%) | Fatigue, all grades [1]: 10 (26) n (%) | Fatigue, grade 3/4 [1]: 3 (8) n (%) | Headache, all grades [1]: 2 (5) n (%) | Headache, grade 3/4 [1]: 0 n (%) | Hypoalbuminemia, all grades [1]: 6 (16) n (%) | Hypoalbuminemia, grade 3/4 [1]: 1 (3) n (%) | Hypophagia, all grades [1]: 2 (5) n (%) | Hypophagia, grade 3/4 [1]: 2 (5) n (%) | Lipase increased, all grades [1]: 1 (3) n (%) | Lipase increased, grade 3/4 [1]: 1 (3) n (%) | Maculo‐papular rash, all grades [1]: 1 (3) n (%) | Maculo‐papular rash, grade 3/4 [1]: 0 n (%) | Myalgia, all grades [1]: 2 (5) n (%) | Myalgia, grade 3/4 [1]: 0 n (%) | Nausea, all grades [1]: 12 (32) n (%) | Nausea, grade 3/4 [1]: 0 n (%) | Odynophagia, all grades [1]: 2 (5) n (%) | Odynophagia, grade 3/4 [1]: 0 n (%) | Peripheral edema, all grades [1]: 8 (21) n (%) | Peripheral edema, grade 3/4 [1]: 1 (3) n (%) | Pyrexia, all grades [1]: 2 (5) n (%) | Pyrexia, grade 3/4 [1]: 0 n (%) | Stomatitis, all grades [1]: 2 (5) n (%) | Stomatitis, grade 3/4 [1]: 0 n (%) | Thrombocytopenia, all grades [1]: 1 (3) n (%) | Thrombocytopenia, grade 3/4 [1]: 0 n (%) | Total protein decreased, all grades [1]: 2 (5) n (%) | Total protein decreased, grade 3/4 [1]: 0 n (%) | Upper abdominal pain, all grades [1]: 2 (5) n (%) | Upper abdominal pain, grade 3/4 [1]: 0 n (%) | Vomiting, all grades [1]: 11 (29) n (%) | Vomiting, grade 3/4 [1]: 0 n (%) | ALT increased, all grades [2]: 2 (5) n (%) | ALT increased, grade 3/4 [2]: 2 (5) n (%) | AST increased, all grades [2]: 4 (11) n (%) | Amylase increased, all grades [2]: 0 n (%) | Amylase increased, grade 3/4 [2]: 0 n (%) | Asthenia, all grades [2]: 2 (5) n (%) | Asthenia, grade 3/4 [2]: 0 n (%) | Blood bilirubin increased, all grades [2]: 0 n (%) | Blood bilirubin increased, grade 3/4 [2]: 0 n (%) | Blood creatinine increased, all grades [2]: 2 (5) n (%) | Blood creatinine increased, grade 3/4 [2]: 1 (3) n (%) | Constipation, all grades [2]: 1 (3) n (%) | Constipation, grade 3/4 [2]: 0 n (%) | Decreased appetite, all grades [2]: 4 (11) n (%) | Decreased appetite, grade 3/4 [2]: 0 n (%) | Diarrhea, all grades [2]: 7 (18) n (%) | Diarrhea, grade 3/4 [2]: 0 n (%) | Dizziness, all grades [2]: 2 (5) n (%) | Dizziness, grade 3/4 [2]: 0 n (%) | Dyspepsia, all grades [2]: 2 (5) n (%) | Dyspepsia, grade 3/4 [2]: 0 n (%) | Fatigue, all grades [2]: 9 (24) n (%) | Fatigue, grade 3/4 [2]: 1 (3) n (%) | Headache, all grades [2]: 1 (3) n (%) | Headache, grade 3/4 [2]: 0 n (%) | Hypoalbuminemia, all grades [2]: 1 (3) n (%) | Hypoalbuminemia, grade 3/4 [2]: 0 n (%) | Lipase increased, all grades [2]: 3 (8) n (%) | Lipase increased, grade 3/4 [2]: 2 (5) n (%) | Localized edema, all grades [2]: 2 (5) n (%) | Localized edema, grade 3/4 [2]: 0 n (%) | Maculo‐papular rash, all grades [2]: 2 (5) n (%) | Maculo‐papular rash, grade 3/4 [2]: 0 n (%) | Myalgia, all grades [2]: 2 (5) n (%) | Myalgia, grade 3/4 [2]: 0 n (%) | Nausea, all grades [2]: 11 (29) n (%) | Nausea, grade 3/4 [2]: 1 (3) n (%) | Odynophagia, all grades [2]: 0 n (%) | Odynophagia, grade 3/4 [2]: 0 n (%) | Peripheral edema, all grades [2]: 10 (26) n (%) | Peripheral edema, grade 3/4 [2]: 0 n (%) | Pyrexia, all grades [2]: 0 n (%) | Pyrexia, grade 3/4 [2]: 0 n (%) | Stomatitis, all grades [2]: 1 (3) n (%) | Stomatitis, grade 3/4 [2]: 0 n (%) | Thrombocytopenia, all grades [2]: 2 (5) n (%) | Thrombocytopenia, grade 3/4 [2]: 1 (3) n (%) | Total protein decreased, all grades [2]: 0 n (%) | Total protein decreased, grade 3/4 [2]: 0 n (%) | Upper abdominal pain, all grades [2]: 0 n (%) | Upper abdominal pain, grade 3/4 [2]: 0 n (%) | Vomiting, all grades [2]: 7 (18) n (%) | Vomiting, grade 3/4 [2]: 1 (3) n (%) | ALT increased, all grades [3]: 1 (20) n (%) | ALT increased, grade 3/4 [3]: 0 n (%) | AST increased, all grades [3]: 1 (20) n (%) | Amylase increased, all grades [3]: 0 n (%) | Amylase increased, grade 3/4 [3]: 0 n (%) | Asthenia, all grades [3]: 1 (20) n (%) | Asthenia, grade 3/4 [3]: 0 n (%) | Blood bilirubin increased, all grades [3]: 0 n (%) | Blood bilirubin increased, grade 3/4 [3]: 0 n (%) | Blood creatinine increased, all grades [3]: 0 n (%) | Blood creatinine increased, grade 3/4 [3]: 0 n (%) | Constipation, all grades [3]: 1 (20) n (%) | Constipation, grade 3/4 [3]: 0 n (%)
